The source of these data is ChEMBL document CHEMBL3603823, “Ethylenedioxy homologs of N-methyl-(3,4-methylenedioxyphenyl)-2-aminopropane (MDMA) and its corresponding cathinone analog methylenedioxymethcathinone: Interactions with transporters for serotonin, dopamine, and norepinephrine” (Bioorg Med Chem, 2015).

Holding throughout (type): subcellular
The target of experiment [1] is Sodium-dependent serotonin transporter (Rattus norvegicus, UniProt P31652). Nature of the experiment: Binding affinity to SERT in Sprague-Dawley rat brain synaptosomes assessed as induction of [3H]5-HT release by liquid scintillation counting method. In short, it runs like this: (§1)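 Rat synaptosomes with 1 μM reserpine in all buffers; SERT and NET from whole brain minus caudate and cerebellum (900 μg/mL protein), DAT from caudate (90 μg/mL). Preloaded 1 h in Krebs-phosphate buffer with 5 nM [3H]5-HT (SERT) or 9 nM [3H]MPP+ (NET, DAT), with unlabeled blockers of competing transporters. Eight-point curves, 10–10,000 nM, triplicate, 3 occasions. Filtration, scintillation counting; EC50 by non-linear regression.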
Sodium-dependent serotonin transporter, sequence (P31652 whole entry): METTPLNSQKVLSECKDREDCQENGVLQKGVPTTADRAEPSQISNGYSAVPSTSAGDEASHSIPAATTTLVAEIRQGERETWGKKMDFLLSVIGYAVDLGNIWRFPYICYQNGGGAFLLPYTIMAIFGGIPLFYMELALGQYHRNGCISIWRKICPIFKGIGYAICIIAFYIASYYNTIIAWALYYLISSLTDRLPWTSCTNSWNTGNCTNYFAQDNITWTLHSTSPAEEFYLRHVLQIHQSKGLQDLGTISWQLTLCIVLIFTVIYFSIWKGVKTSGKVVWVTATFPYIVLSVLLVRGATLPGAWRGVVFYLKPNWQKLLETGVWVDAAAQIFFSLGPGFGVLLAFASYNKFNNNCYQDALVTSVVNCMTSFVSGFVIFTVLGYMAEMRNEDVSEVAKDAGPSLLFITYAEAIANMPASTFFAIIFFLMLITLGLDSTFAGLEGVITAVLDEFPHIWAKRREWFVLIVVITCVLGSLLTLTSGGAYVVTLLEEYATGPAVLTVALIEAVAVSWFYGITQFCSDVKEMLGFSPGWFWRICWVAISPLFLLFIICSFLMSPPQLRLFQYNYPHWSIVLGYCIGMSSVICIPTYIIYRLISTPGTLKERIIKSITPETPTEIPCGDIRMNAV

Experiment [2] concerns the target Sodium-dependent dopamine transporter (Rattus norvegicus, UniProt P23977). Nature of the experiment: Binding affinity to DAT in Sprague-Dawley rat brain synaptosomes assessed as induction of [3H]MPP+ release by liquid scintillation counting method. In short, it runs like this:
as §1

Experiment [3] in a line: Binding affinity to NET in Sprague-Dawley rat brain synaptosomes assessed as induction of [3H]MPP+ release by liquid scintillation counting method. Summed up: as §1
For experiment [4], the target named is Sodium-dependent serotonin transporter (Rattus norvegicus) (UniProt P31652). Nature of the experiment: Binding affinity to SERT in Sprague-Dawley rat brain synaptosomes assessed as induction of [3H]5-HT release by liquid scintillation counting method relative to control. Summed up:
(§2)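 Release measured in rat synaptosomes preloaded 1 h with 5 nM [3H]5-HT (SERT) or 9 nM [3H]MPP+ (NET, DAT), with reserpine and unlabeled blockers; test drug 10–10,000 nM. Efficacy is % of maximal release, defined as release by tyramine: 100 μM for SERT, 10 μM for DAT and NET. Filtration and scintillation counting; n = 3–4 experiments in triplicate.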

The target in experiment [5] is Sodium-dependent dopamine transporter (Rattus norvegicus) (UniProt P23977). The experiment is described as follows: Binding affinity to DAT in Sprague-Dawley rat brain synaptosomes assessed as induction of [3H]MPP+ release by liquid scintillation counting method relative to control. In short, it runs like this:
as §2

Experiment [6] is filed under the species Rattus norvegicus. Nature of the experiment: Binding affinity to NET in Sprague-Dawley rat brain synaptosomes assessed as induction of [3H]MPP+ release by liquid scintillation counting method relative to control. In short, it runs like this: as §2
The species entered for experiment [7] is Rattus norvegicus. The experiment is described as follows: Selectivity index, ratio of EC50 for DAT in Sprague-Dawley rat brain synaptosomes to EC50 for SERT in Sprague-Dawley rat brain synaptosomes.
The species entered for experiment [8] is Rattus norvegicus. Nature of the experiment: Selectivity index, ratio of EC50 for NET in Sprague-Dawley rat brain synaptosomes to EC50 for SERT in Sprague-Dawley rat brain synaptosomes.

Sodium-dependent dopamine transporter (Rattus norvegicus), sequence (P23977 whole entry): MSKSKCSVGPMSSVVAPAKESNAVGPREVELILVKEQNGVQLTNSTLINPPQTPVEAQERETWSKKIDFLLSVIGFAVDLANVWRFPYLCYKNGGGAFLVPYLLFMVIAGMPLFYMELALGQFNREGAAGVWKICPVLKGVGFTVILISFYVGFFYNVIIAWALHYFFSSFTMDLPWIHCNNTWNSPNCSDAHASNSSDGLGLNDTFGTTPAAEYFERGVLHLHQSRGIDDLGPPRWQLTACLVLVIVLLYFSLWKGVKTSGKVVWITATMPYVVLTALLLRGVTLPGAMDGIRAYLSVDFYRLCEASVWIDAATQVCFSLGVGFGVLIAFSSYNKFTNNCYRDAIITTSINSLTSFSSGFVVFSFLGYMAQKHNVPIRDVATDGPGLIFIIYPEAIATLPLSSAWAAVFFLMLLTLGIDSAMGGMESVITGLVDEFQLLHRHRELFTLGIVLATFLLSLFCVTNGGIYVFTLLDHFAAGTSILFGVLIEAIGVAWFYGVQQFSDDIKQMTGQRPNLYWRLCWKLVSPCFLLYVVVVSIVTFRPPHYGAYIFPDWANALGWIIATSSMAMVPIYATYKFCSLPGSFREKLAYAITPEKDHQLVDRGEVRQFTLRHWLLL
Sodium-dependent dopamine transporter, sequence (P23977 whole entry): as above
Sodium-dependent serotonin transporter (Rattus norvegicus), sequence (P31652 whole entry): as the sequence (P31652 whole entry) above

As usually defined, the EC50 is the midpoint of the concentration-response curve. In the case of `CN[C@@H](C)Cc1ccc2c(c1)OCCO2`, the values for the EC50 in experiment [1], in experiment [2] and in experiment [3] were 91 nM, 276 nM and 239 nM, respectively. Also, the %max in experiment [4] turned out to be 96%; in experiment [5], 103%; in the experiment listed under Rattus norvegicus [6], 94%.

In the case of `CN[C@H](C)Cc1ccc2c(c1)OCCO2`, the EC50 in experiment [1] was determined as 573 nM; in experiment [2], 14600 nM; in experiment [3] it was 1950 nM. Further, the %max in experiment [4] was 97%; in experiment [5], 106%; in the experiment filed under Rattus norvegicus [6] it was 85%.

For the compound `CNC(C)Cc1ccc2c(c1)OCCO2` (racemic), the EC50 in experiment [1] worked out at 117 nM; in experiment [2], 597 nM; in experiment [3] it was 325 nM. The values for the %max (in experiment [4]; in experiment [5]; in the experiment filed under Rattus norvegicus [6]) were 102%, 108% and 91%, respectively. Moreover, the Ratio EC50 in the experiment listed under Rattus norvegicus [7] stood at 6; in the experiment filed under Rattus norvegicus [8], 3.

As for `CNC(C)C(=O)c1ccc2c(c1)OCCO2` (racemic), the EC50 in experiment [1] is 347 nM; in experiment [2] it was 496 nM; in experiment [3], 327 nM. The %max in experiment [4] amounted to 105%; in experiment [5], 105%; in the experiment listed under Rattus norvegicus [6], 84%.

Regarding `CNC(C)C(=O)c1ccc2c(c1)OCO2` (racemic) [METHYLONE], the EC50 in experiment [1] is 242 nM; in experiment [2] it was 133 nM; in experiment [3] it was 152 nM.

Take `CNC(C)Cc1ccc2c(c1)OCO2` (racemic) [MIDOMAFETAMINE]: the concentration for a half-maximal effect (EC50) in experiment [1] was found to be 61 nM; in experiment [2], 75 nM; in experiment [3] it was 72 nM. Also, the %max worked out at 98% in experiment [4], 99% in experiment [5] and 95% in the experiment filed under Rattus norvegicus [6].
